Experimental data taken from article PMC2803432 (Current Chemical Genomics, 2008).
Residues, ends and D or L forms follow the SMILES beside them. No end group written: not given here.

Legend:
[1] = test system: 14-3-3 proteins; settings: cited from earlier work
[2] = target: T1, 14-3-3γ (Homo sapiens, UniProt P61981); experiment: AlphaScreen direct binding of biotin-pS259-Raf-1 to GST-14-3-3γ; settings: increasing GST-14-3-3γ and biotin-pS259-Raf-1 with both beads
T1 sequence (P61981 1-247): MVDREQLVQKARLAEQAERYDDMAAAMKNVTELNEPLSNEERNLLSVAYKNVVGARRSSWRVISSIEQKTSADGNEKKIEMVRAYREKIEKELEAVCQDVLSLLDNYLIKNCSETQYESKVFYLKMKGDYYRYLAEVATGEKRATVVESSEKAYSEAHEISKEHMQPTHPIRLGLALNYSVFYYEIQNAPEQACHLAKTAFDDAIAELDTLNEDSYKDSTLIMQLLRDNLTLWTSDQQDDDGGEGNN
How it was run: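 Biotinylated pS259-Raf-1 peptide (LSQRSTpSTPNVHM) was titrated with purified GST-14-3-3γ; Z' runs used 100 nM peptide. Anti-GST acceptor beads were added and incubated 30 min, then streptavidin donor beads for 1.5 h. Luminescence was read under dim light. Background wells held one binding component.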

[3] = target: T1, 14-3-3γ; experiment: AlphaScreen direct binding of GST-R18 to biotin-14-3-3γ; settings: GST-R18 5 nM to 500 nM; biotin-14-3-3γ 5 nM or 10 nM
How it was run: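 His-14-3-3γ expressed in E. coli BL21(DE3), Ni2+-column purified, desalted, then biotinylated with sulfo-NHS-LC-biotin. GST-R18 expressed in E. coli. Anti-GST acceptor beads added, then streptavidin donor beads 30 min later. Read after 1.5 h at room temperature under dim light. Background wells held one component. Triplicate, mean ± SD.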

[4] = target: biotinylated His-14-3-3γ (UniProt P61981); experiment: AlphaScreen or HTRF
[5] = target: GST-14-3-3γ (UniProt P61981); experiment: AlphaScreen or HTRF
[6] = target: T2, GST-14-3-3γ (UniProt P61981 1-247); experiment: AlphaScreen or HTRF
T2 sequence (looked up): T1 sequence (P61981 1-247)

[7] = target: T3, biotinylated His-14-3-3γ (UniProt P61981 1-247, biotin (EZ-Link sulfo-NHS-LC-biotin; sites not stated)); experiment: AlphaScreen or HTRF
T3 sequence (looked up): T1 sequence (P61981 1-247)

In the case of `CSCC[C@H](NC(=O)[C@H](CC(N)=O)NC(=O)[C@H](C)NC(=O)[C@H](CCC(=O)O)NC(=O)[C@H](CC(C)C)NC(=O)[C@H](CC(=O)O)NC(=O)[C@H](CC(C)C)NC(=O)[C@H](Cc1c[nH]c2ccccc12)NC(=O)[C@H](CO)NC(=O)[C@H](CC(C)C)NC(=O)[C@H](CC(=O)O)NC(=O)[C@H](CCCNC(=N)N)NC(=O)[C@@H]1CCCN1C(=O)[C@@H](NC(=O)[C@H](CS)NC(=O)[C@H](Cc1c[nH]cn1)NC(=O)[C@@H]1CCCN1)C(C)C)C(=O)N[C@@H](CS)C(=O)N[C@@H](CC(C)C)C(=O)N1CCC[C@H]1C(=O)O` [R18] (H-PHCVPRDLSWLDLEANMCLP-OH; N-terminus and C-terminus assumed), the “effect of GST fusion on efficacy of R18 for 14-3-3 binding” value ([1]; GST fusion of R18, ref [10]) is listed as “no detectable effect on the efficacy of R18 for 14-3-3 binding”, the “competition with natural proteins for binding of 14-3-3 (in words)” value ([1]; ref [17]) is listed as “can effectively compete with other natural proteins for the binding of 14-3-3 proteins” and the “affinity for 14-3-3 proteins (in words)” value ([1]; unphosphorylated peptide from phage display, ref [10]) is listed as “exhibits a high affinity for 14-3-3 proteins”.

With “Biotin-LSQRSTpSTPNVHM [biotin-pS259-Raf-1]” the “Alpha signal with increasing concentration (in words)” value [2] was “dose-dependent increase in Alpha signal”.

In the case of “GST-R18: GST-tagged R18 protein-peptide fusion, purified from bacterial cells (PHCVPRDLSWLDLEANMCLP; cysteine pairing not given here; also: GST tag fused, end not given here)”, the “Alpha signal with increasing concentration (in words)” value [3] is reported as “induced the robust production of Alpha signal in a dose-dependent manner”.

pS967-ASK1 peptide showed an IC50 [4] of 549 nM and an IC50 [5] of 535 nM.

For PHCVPRDLSWLDLEANMCLP [untagged R18 peptide], the IC50 [6] was 35.7 ± 1.1 nM and the IC50 [7] was 28 ± 1.1 nM.
